≈ marks a conversion by molar mass, not a printed value.
Legend:
Listeria monocytogenes [1] = assay: Bactericidal activity against Listeria monocytogenes NCTC 7973 incubated for 24 hrs followed by re-plating on tryptic soy broth; type: functional; conditions: NCTC 7973, 24 h
Procedure, shortened: (§1)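 Bacteria were grown in tryptic soy broth, 1.0×10^4 CFU per well, with compounds in 5% DMSO at 0.001-1.0 mg/ml for 24 h at 37 °C. Then 10 µL was subcultured into fresh TSB. MBC is the lowest concentration showing no growth after subculture, taken as 99.5% kill of the original inoculum. Duplicates, repeated three times.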

Salmonella typhimurium [2] = assay: Bactericidal activity against Salmonella typhimurium ATCC 13311 incubated for 24 hrs followed by re-plating on tryptic soy broth; type: functional, Salmonella enterica subsp. enterica serovar Typhimurium; conditions: Salmonella enterica, ATCC 13311, 24 h; procedure, shortened: as §1
Aspergillus ochraceus [3] = assay: Fungicidal activity against Aspergillus ochraceus ATCC 12066 incubated for 72 hrs followed by sub-culturing on broth malt medium and measured after 72 hrs; type: functional; conditions: ATCC 12066, 72 h
Procedure, shortened: (§2)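 After 72 h exposure in malt broth, 2 µL from test wells was subcultured into wells holding 100 µL broth and incubated a further 72 h at 28 °C. MFC is the lowest concentration with no visible growth, taken as 99.5% kill of the original inoculum. Three independent experiments in duplicate.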

Aspergillus ochraceus [4] = assay: Antifungal activity against Aspergillus ochraceus ATCC 12066 after 72 hrs by microdilution technique; type: functional; conditions: ATCC 12066, 72 h
Procedure, shortened: (§3)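 Spores were washed off malt agar with 0.85% saline containing 0.1% Tween 80 and adjusted to about 1.0×10^5 per well. Compounds in 5% DMSO were serially diluted (0.001-1.0 mg/ml) in malt broth with inoculum. Plates were shaken at 160 rpm for 72 h at 28 °C. MIC is the lowest concentration without visible growth under a binocular microscope. Three independent experiments in duplicate.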

Bacillus cereus [5] = assay: Bactericidal activity against Bacillus cereus clinical isolate incubated for 24 hrs followed by re-plating on tryptic soy broth; type: functional; procedure, shortened: as §1
Escherichia coli [6] = assay: Bactericidal activity against Escherichia coli ATCC 35210 incubated for 24 hrs followed by re-plating on tryptic soy broth; type: functional; conditions: ATCC 35210, 24 h; procedure, shortened: as §1
[7] = Antifungal activity against Penicillium funiculosum ATCC 36839 after 72 hrs by microdilution technique; type: functional; conditions: Talaromyces pinophilus, ATCC 36839, 72 h; procedure, shortened: as §3
Trichoderma viride [8] = assay: Fungicidal activity against Trichoderma viride IAM 5061 incubated for 72 hrs followed by sub-culturing on broth malt medium and measured after 72 hrs; type: functional; conditions: IAM 5061, 72 h; procedure, shortened: as §2
Enterobacter cloacae [9] = assay: Antibacterial activity against Enterobacter cloacae clinical isolate after 24 hrs by iodonitrotetrazolium chloride dye based microdilution method; type: functional
Procedure, shortened: (§4)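 Fresh overnight cultures adjusted spectrophotometrically to 1×10^5 CFU/mL, giving 1.0×10^4 CFU per well in tryptic soy broth. Compounds were dissolved in 5% DMSO and tested at 0.001-1.0 mg/ml by serial dilution; 5% DMSO was the negative control. After 24 h at 37 °C, 0.2 mg/mL INT solution was added for 30 min at 37 °C and OD read at 655 nm. MIC is the lowest concentration giving significant growth inhibition versus the positive control. Duplicates, repeated three times.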

Aspergillus versicolor [10] = assay: Fungicidal activity against Aspergillus versicolor ATCC 11730 incubated for 72 hrs followed by sub-culturing on broth malt medium and measured after 72 hrs; type: functional; conditions: ATCC 11730, 72 h; procedure, shortened: as §2
Penicillium cyclopium [11] = assay: Fungicidal activity against Penicillium verrucosum var. cyclopium food isolate incubated for 72 hrs followed by sub-culturing on broth malt medium and measured after 72 hrs; type: functional; procedure, shortened: as §2
Enterobacter cloacae [12] = assay: Bactericidal activity against Enterobacter cloacae incubated for 24 hrs followed by re-plating on tryptic soy broth; type: functional; procedure, shortened: as §1
Aspergillus niger [13] = assay: Antifungal activity against Aspergillus niger ATCC 6275 after 72 hrs by microdilution technique; type: functional; conditions: ATCC 6275, 72 h; procedure, shortened: as §3
Listeria monocytogenes [14] = assay: Antibacterial activity against Listeria monocytogenes NCTC 7973 after 24 hrs by iodonitrotetrazolium chloride dye based microdilution method; type: functional; conditions: NCTC 7973, 24 h; procedure, shortened: as §4
Aspergillus fumigatus [15] = assay: Antifungal activity against Aspergillus fumigatus ATCC 1022 after 72 hrs by microdilution technique; type: functional; conditions: ATCC 1022, 72 h; procedure, shortened: as §3
Aspergillus fumigatus [16] = assay: Fungicidal activity against Aspergillus fumigatus ATCC 1022 incubated for 72 hrs followed by sub-culturing on broth malt medium and measured after 72 hrs; type: functional; conditions: ATCC 1022, 72 h; procedure, shortened: as §2
Micrococcus flavus [17] = assay: Antibacterial activity against Micrococcus flavus ATCC 10240 after 24 hrs by iodonitrotetrazolium chloride dye based microdilution method; type: functional; conditions: ATCC 10240, 24 h; procedure, shortened: as §4
Staphylococcus aureus [18] = assay: Bactericidal activity against Staphylococcus aureus ATCC 6538 incubated for 24 hrs followed by re-plating on tryptic soy broth; type: functional; conditions: ATCC 6538, 24 h; procedure, shortened: as §1
Pseudomonas aeruginosa [19] = assay: Antibacterial activity against Pseudomonas aeruginosa ATCC 27853 after 24 hrs by iodonitrotetrazolium chloride dye based microdilution method; type: functional; conditions: ATCC 27853, 24 h; procedure, shortened: as §4
Bacillus cereus [20] = assay: Antibacterial activity against Bacillus cereus clinical isolate after 24 hrs by iodonitrotetrazolium chloride dye based microdilution assay; type: functional; procedure, shortened: as §4
Pseudomonas aeruginosa [21] = assay: Bactericidal activity against Pseudomonas aeruginosa ATCC 27853 incubated for 24 hrs followed by re-plating on tryptic soy broth; type: functional; conditions: ATCC 27853, 24 h; procedure, shortened: as §1
Penicillium ochrochloron [22] = assay: Antifungal activity against Penicillium ochrochloron ATCC 9112 after 72 hrs by microdilution technique; type: functional; conditions: ATCC 9112, 72 h; procedure, shortened: as §3
Aspergillus niger [23] = assay: Fungicidal activity against Aspergillus niger ATCC 6275 incubated for 72 hrs followed by sub-culturing on broth malt medium and measured after 72 hrs; type: functional; conditions: ATCC 6275, 72 h; procedure, shortened: as §2
Aspergillus versicolor [24] = assay: Antifungal activity against Aspergillus versicolor ATCC 11730 after 72 hrs by microdilution method; type: functional; conditions: ATCC 11730, 72 h; procedure, shortened: as §3
Penicillium ochrochloron [25] = assay: Fungicidal activity against Penicillium ochrochloron ATCC 9112 incubated for 72 hrs followed by sub-culturing on broth malt medium and measured after 72 hrs; type: functional; conditions: ATCC 9112, 72 h; procedure, shortened: as §2
Micrococcus flavus [26] = assay: Bactericidal activity against Micrococcus flavus ATCC 10240 incubated for 24 hrs followed by re-plating on tryptic soy broth; type: functional; conditions: ATCC 10240, 24 h; procedure, shortened: as §1
Salmonella typhimurium [27] = assay: Antibacterial activity against Salmonella typhimurium ATCC 13311 after 24 hrs by iodonitrotetrazolium chloride dye based microdilution method; type: functional, Salmonella enterica subsp. enterica serovar Typhimurium; conditions: Salmonella enterica, ATCC 13311, 24 h; procedure, shortened: as §4
Penicillium cyclopium [28] = assay: Antifungal activity against Penicillium verrucosum var. cyclopium food isolate after 72 hrs by microdilution technique; type: functional; procedure, shortened: as §3
Trichoderma viride [29] = assay: Antifungal activity against Trichoderma viride IAM 5061 after 72 hrs by microdilution technique; type: functional; conditions: IAM 5061, 72 h; procedure, shortened: as §3
[30] = Fungicidal activity against Penicillium funiculosum ATCC 36839 incubated for 72 hrs followed by sub-culturing on broth malt medium and measured after 72 hrs; type: functional; conditions: Talaromyces pinophilus, ATCC 36839, 72 h; procedure, shortened: as §2
Staphylococcus aureus [31] = assay: Antibacterial activity against Staphylococcus aureus ATCC 6538 after 24 hrs by iodonitrotetrazolium chloride dye based microdilution method; type: functional; conditions: ATCC 6538, 24 h; procedure, shortened: as §4
Escherichia coli [32] = assay: Antibacterial activity against Escherichia coli ATCC 35210 after 24 hrs by iodonitrotetrazolium chloride dye based microdilution method; type: functional; conditions: ATCC 35210, 24 h; procedure, shortened: as §4

COc1cc2c3c(c1)-c1c(ssc1=S)C(C)(C)N3C(=O)/C2=C1\SC(=S)NC1=O
MBC (Listeria monocytogenes [1]): 517 µM (≈ 240 µg/mL) | MBC (Salmonella typhimurium [2]): 129 µM (≈ 60 µg/mL) | MFC (Aspergillus ochraceus [3]): 3.23 ×10⁻² mM | MIC (Aspergillus ochraceus [4]): 1.72 ×10⁻² mM | MBC (Bacillus cereus [5]): 129 µM (≈ 59.9 µg/mL) | MBC (Escherichia coli [6]): 129 µM (≈ 59.9 µg/mL) | MIC [7]: 12.9 ×10⁻² mM | MFC (Trichoderma viride [8]): 3.23 ×10⁻² mM | MIC (Enterobacter cloacae [9]): 64.6 µM (≈ 30 µg/mL) | MFC (Aspergillus versicolor [10]): 25.8 ×10⁻² mM | MFC (Penicillium cyclopium [11]): 51.6 ×10⁻² mM | MBC (Enterobacter cloacae [12]): 129 µM (≈ 59.9 µg/mL) | MIC (Aspergillus niger [13]): 25.8 ×10⁻² mM | MIC (Listeria monocytogenes [14]): 258 µM (≈ 120 µg/mL) | MIC (Aspergillus fumigatus [15]): 25.8 ×10⁻² mM | MFC (Aspergillus fumigatus [16]): 51.6 ×10⁻² mM | MIC (Micrococcus flavus [17]): 96.9 µM (≈ 45 µg/mL) | MBC (Staphylococcus aureus [18]): 129 µM (≈ 59.9 µg/mL) | MIC (Pseudomonas aeruginosa [19]): 129 µM (≈ 60 µg/mL) | MIC (Bacillus cereus [20]): 64.6 µM (≈ 30 µg/mL) | MBC (Pseudomonas aeruginosa [21]): 258 µM (≈ 120 µg/mL) | MIC (Penicillium ochrochloron [22]): 3.23 ×10⁻² mM | MFC (Aspergillus niger [23]): 51.6 ×10⁻² mM | MIC (Aspergillus versicolor [24]): 12.9 ×10⁻² mM | MFC (Penicillium ochrochloron [25]): 6.46 ×10⁻² mM | MBC (Micrococcus flavus [26]): 129 µM (≈ 59.9 µg/mL) | MIC (Salmonella typhimurium [27]): 64.6 µM (≈ 30 µg/mL) | MIC (Penicillium cyclopium [28]): 25.8 ×10⁻² mM | MIC (Trichoderma viride [29]): 1.72 ×10⁻² mM | MFC [30]: 25.8 ×10⁻² mM | MIC (Staphylococcus aureus [31]): 64.6 µM (≈ 30 µg/mL) | MIC (Escherichia coli [32]): 96.9 µM (≈ 45 µg/mL)

Source: ChEMBL document CHEMBL4393701, “Appendix A. dithioloquinolinethiones as new potential multitargeted antibacterial and antifungal agents: Synthesis, biological evaluation and molecular docking studies” (2019)
